According to PMC10356740 (Journal of sleep research, 2023):
Like-named read-outs stand apart in the source and are kept apart here.

Legend:
[1] = system: narcoleptic male orexin/tTA; TetO-DTA mice; assay: Gross motor activity, running wheel activity and subcutaneous temperature; format: in vivo, mouse
In short: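 Gross motor activity came from the implanted subcutaneous telemeter, alongside home-cage running-wheel activity and bouts and subcutaneous temperature, analysed per ZT hour after dosing. Male DTA mice (n = 7), adapted ≥2 weeks to wheels, handling and dosing, received vehicle or 1, 3 or 10 mg/kg s.c. or i.p. 15 min before ZT12 in repeated-measures order. Analysis was 2-way RM ANOVA (treatment × time) with Holm-Sidak.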

[2] = system: narcoleptic male orexin/tTA; TetO-DTA mice; assay: EEG spectral power analysis; format: in vivo, mouse
In short: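 Male orexin/tTA;TetO-DTA mice (n = 7) with subcutaneous EEG/EMG telemeters received vehicle or 1, 3 or 10 mg/kg (s.c. or i.p. by compound, 10 mL/kg) 15 min before light offset at ZT12. Design was repeated measures in balanced order, ≥3 d apart. Normalized EEG spectra were taken in 0.122 Hz bins and bands: delta 0.5–4, theta 4–9, alpha 9–12, beta 12–30, low gamma 30–60, high gamma 60–100 Hz. Each state needed ≥3 animals. Analysis was 2-way RM ANOVA with Holm-Sidak.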

wild-type mice [3] = details: subcutaneous; ref Yukitake et al., 2019; cited from earlier work
[4] = format: in vivo; details: mouse, sc, 10 mg/kg
In short: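 Dosing was 10 mg/kg, s.c. or i.p. by compound, with sparse sampling of plasma and brain. Total drug measured by LC-MS/MS was multiplied by fraction unbound to give free concentrations. Fraction unbound came from 5 μM compound incubated in mouse plasma or brain homogenate by rapid equilibrium dialysis. Parameters were derived by noncompartmental analysis, with terminal half-life by best fit.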

[5] = system: healthy sleep-deprived adults; details: Phase 1; ref Evans et al., 2019; cited from earlier work
[6] = Fraction unbound by rapid equilibrium dialysis; format: in vitro ADME; details: mouse
[7] = system: narcoleptic OX2R knockout (KO) mice; details: subcutaneous; ref Yukitake et al., 2019; cited from earlier work
[8] = system: narcoleptic male orexin/tTA; TetO-DTA mice; assay: EEG/EMG sleep/wake and cataplexy scoring after dosing before dark onset; format: in vivo, mouse
In short: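 Crossover in telemetered male DTA mice (n = 7) given 1, 3 or 10 mg/kg s.c. or i.p., or the matching vehicle, 15 min before ZT12, ≥3 d between doses. EEG/EMG were scored for 6 h as hourly and cumulative time per state and as bouts. NREM latency ran from dosing to the first 6 consecutive NREM epochs; REM latency to the first 3 REM epochs. Analysis used 1-way ANOVA or 2-way RM ANOVA (treatment × time), with Holm-Sidak vs vehicle.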

Hcrt-neuron ablated mice = details: ref Kimura et al., 2019; cited from earlier work
orexin/ataxin-3 mice = details: chronic dosing for up to 14 days; ref Ishikawa et al., 2020; cited from earlier work
OX1R = details: OX2R over OX1R; ref Kimura et al., 2019; cited from earlier work
OX2R = details: read-out: EC50 on OX2R; ref Kimura et al., 2019; cited from earlier work
wild-type mice [9] = details: oral, 5h into the light period, normal sleep phase; ref Ishikawa et al., 2019; cited from earlier work
[10] = Phase 2; led Takeda to suspend dosing; cited from earlier work
[11] = first post-dosing hour (ZT13), all doses s.c.
[12] = second post-dosing hour, 10 mg/kg s.c.
[13] = first hour, all doses 1–10 mg/kg s.c.
[14] = first post-dosing hour, all doses s.c.

In the case of `COC(=O)N1CCC[C@H](NS(C)(=O)=O)[C@@H]1CO[C@H]1CC[C@@H](c2ccccc2)CC1` [TAK-925, Methyl (2R,3S)-3-[(methylsulfonyl)amino]-2-{[(cis-4-phenylcyclohexyl)oxy]methyl}piperidine-1-carboxylate], the “Number of running bouts” value ([1]; ZT13, all doses s.c.) is reported as “more running bouts”, the Running wheel activity ([1]; ZT17, 10 mg/kg s.c.) is reported as “Reduced running wheel activity” and the Gross motor activity ([1]; ZT17, highest dose s.c.) is reported as “reduced gross motor activity”. The Running wheel activity ([1]; ZT18, 10 mg/kg s.c.) was “increase at ZT18”, the Running wheel activity ([1]; first post-dosing hour (ZT13), 1 mg/kg s.c.) was “significantly increased running wheel activity” and the Gross motor activity [1, 11] was “significantly increased motor activity”. For the same compound, the “Subcutaneous temperature (Tsc)” value [1, 11] was “significantly increased Tsc”, the “High gamma EEG power during Wake across the entire recording period” value ([2]; 10 mg/kg s.c., p = 0.02) was “significantly increased high gamma” and the “Waking EEG high gamma power” value ([2]; ZT13, 1 mg/kg s.c.) was “significantly increased high gamma power”. For the same compound, the “Waking EEG spectral power in alpha, low gamma and high gamma” value ([2]; ZT13, 3 and 10 mg/kg s.c.) was “significantly increased spectral power in all three bandwidths”, the “NREM EEG delta power” value ([2]; ZT14, 1 mg/kg s.c.) was “increased NREM delta” and the “NREM EEG spectral power” value ([2]; ZT14, 10 mg/kg s.c.) was “increased spectral power during ZT14 for all EEG bands except for low gamma”. The “Waking EEG high gamma power, persistence of effect” value [2, 12] was “continued into the second post-dosing hour”, the Wakefulness (wild-type mice [3]) was “wake-promoting” and the Cmax ([4]; brain) was 20 ng/g. For the same compound, the Tmax ([4]; brain) was 10 min, the half-life ([4]; brain) was 53 min and the AUC(0-t) ([4]; plasma) was 335 ng·h/mL. It also gave a Cmax ([4]; plasma) of 160 ng/mL, a Tmax ([4]; plasma) of 10 min and a half-life ([4]; plasma) of 36 min. The “Ability to maintain wakefulness” value [5] was “improved individuals’ ability to maintain wakefulness”, the Tolerability [5] was “well-tolerated” and the fraction unbound at 5 μM ([6]; mouse brain homogenate) was 0.077. The fraction unbound at 5 μM ([6]; mouse plasma) was 0.107, the Wakefulness [7] was “but not in narcoleptic OX2R knockout (KO) mice” and the “Duration of the reduction of Wake bouts” value ([8]; 10 mg/kg s.c.) was “up to 3 h”. For the same compound, the “Cumulative time in Cataplexy” value ([8]; 10 mg/kg s.c., p = 1.74 × 10^−4) was “suppression of Cataplexy”, the “Latency to NREM sleep” value ([8]; 1, 3 and 10 mg/kg s.c., vs vehicle) was “delayed NREM sleep onset” and the “Effects on arousal states (Wake, NREM, REM) across the 6-h recording” value ([8]; 1–10 mg/kg s.c.) was “transitory”. For the same compound, the “NREM bout duration, post hoc test per dose” value ([8]; 1–10 mg/kg s.c.) was “did not identify any specific dose”, the “REM bout duration, post hoc test per dose” value ([8]; 1–10 mg/kg s.c.) was “did not identify any specific dose” and the “Latency to REM sleep” value ([8]; all doses (1, 3, 10 mg/kg s.c.), vs vehicle) was “delayed REM sleep”. For the same compound, the “Wake bout duration, treatment effect” value ([8]; all doses s.c., 6-h recording) was “significant treatment effects”, the REM/NREM ratio ([8]; entire 6-h recording, s.c.) was “unchanged” and the “Hourly amount of Cataplexy” value [8, 13] was “eliminated”. The “Hourly amount of NREM sleep” value [8, 13] was “eliminated”, the “Hourly amount of REM sleep” value [8, 13] was “eliminated” and the “Hourly amount of Wake” value [8, 13] was “caused continuous wakefulness”. The Wake bout duration [8, 11] was “increased Wake bout duration”, the “Number of bouts of Cataplexy” value [8, 14] was “reduced the number of bouts” and the “Number of bouts of NREM” value [8, 14] was “reduced the number of bouts”. For the same compound, the “Number of bouts of REM” value [8, 14] was “reduced the number of bouts”, the “Number of bouts of Wake” value [8, 14] was “reduced the number of bouts” and the “Number of Cataplexy bouts” value ([8]; first two hours, all doses s.c.) was “reduced the number of Cataplexy bouts”. For the same compound, the “Compensatory NREM sleep after increased wakefulness” value ([8]; hours after the first post-dosing hour, s.c.) was “no compensatory increase in NREM sleep”, the “Number of Wake bouts across the entire 6-h recording” value ([8]; only 10 mg/kg s.c., p = 0.013) was “reduced the number of Wake bouts” and the “Percent time in Cataplexy across the 6-h recording” value ([8]; only the highest dose (10 mg/kg s.c.)) was “reduced Cataplexy across the entire 6-h recording period”. The “REM sleep rebound after early suppression” value ([8]; s.c., ZT16, 4 hours post-treatment) was “rebound that reached significance at ZT16”, the “Cumulative time in REM sleep” value ([8]; s.c., first two hours after dosing, followed by a later rebound) was “significant suppression of REM sleep” and the “Increase of Wake bout duration” value ([8]; second post-dosing hour (ZT14), highest dose s.c.) was “continued into the second post-dosing hour”. The “Hourly amount of Cataplexy” value [8, 12] was “reduction of Cataplexy continued into the second post-dosing hour”.

For `CC(C)(O)C(=O)N1CC[C@H](NS(C)(=O)=O)[C@@H]1Cc1cccc(-c2cc(F)cc(F)c2)c1F.CC(C)(O)C(=O)N1CC[C@H](NS(C)(=O)=O)[C@@H]1Cc1cccc(-c2cc(F)cc(F)c2)c1F.O.O.O` [TAK-994], the Cataplectic episodes (Hcrt-neuron ablated mice) is listed as “suppressing cataplectic episodes”, the “Time spent in wake” value (Hcrt-neuron ablated mice) is listed as “increased time spent in wake” and the Wake maintenance (Hcrt-neuron ablated mice) is listed as “improved wake maintenance”. For the same compound, the Sleep rebound (orexin/ataxin-3 mice) was “without causing a sleep rebound”, the “Wakefulness after chronic dosing” value (orexin/ataxin-3 mice) was “wake-promoting effects” and the “selectivity against OX1R” value (OX1R) was over 700 fold. For the same compound, the EC50 (OX2R) was 19 nM, the Wakefulness (wild-type mice [9]) was “promoted wakefulness” and the Safety [10] was “a safety signal emerged”.
